Efflux pump inh: inhibitors of Candida efflux pumps in yeast, primary screen, S. cerevisiae, Nile Red, multiplex; S. cerevisiae Candida pump triplex; inhibition, % at 10 µM; 330,000 tested, 0.44% active; AID 485275, 2010;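 active = plate passing quality check with inhibition over a set limit, or well fluorescence over plate mean plus 4 SD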;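 also: Nile Red retained in pooled yeast measured as flow cytometry median fluorescence; 0% = buffer negative control and 100% = Enniatin B positive control; higher means more Nile Red kept so more efflux inhibition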
ABCG2 block: ABCG2 efflux pump inhibitors, primary screen, multiplex with ABCB1, IgMXP3 cells, flow cytometry. Broad substrate specificity ATP-binding cassette transporter ABCG2 (Homo sapiens), Q9UNQ0. JC-1 efflux. inhibition, % at 6.6 µM. 190,000 tested, 0.1% active. AID 1325, 2008;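 active = inhibition above 80%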;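 also: 0% = DMSO and 100% = nicardipine control wells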
Target sequence (Q9UNQ0 whole entry, looked up): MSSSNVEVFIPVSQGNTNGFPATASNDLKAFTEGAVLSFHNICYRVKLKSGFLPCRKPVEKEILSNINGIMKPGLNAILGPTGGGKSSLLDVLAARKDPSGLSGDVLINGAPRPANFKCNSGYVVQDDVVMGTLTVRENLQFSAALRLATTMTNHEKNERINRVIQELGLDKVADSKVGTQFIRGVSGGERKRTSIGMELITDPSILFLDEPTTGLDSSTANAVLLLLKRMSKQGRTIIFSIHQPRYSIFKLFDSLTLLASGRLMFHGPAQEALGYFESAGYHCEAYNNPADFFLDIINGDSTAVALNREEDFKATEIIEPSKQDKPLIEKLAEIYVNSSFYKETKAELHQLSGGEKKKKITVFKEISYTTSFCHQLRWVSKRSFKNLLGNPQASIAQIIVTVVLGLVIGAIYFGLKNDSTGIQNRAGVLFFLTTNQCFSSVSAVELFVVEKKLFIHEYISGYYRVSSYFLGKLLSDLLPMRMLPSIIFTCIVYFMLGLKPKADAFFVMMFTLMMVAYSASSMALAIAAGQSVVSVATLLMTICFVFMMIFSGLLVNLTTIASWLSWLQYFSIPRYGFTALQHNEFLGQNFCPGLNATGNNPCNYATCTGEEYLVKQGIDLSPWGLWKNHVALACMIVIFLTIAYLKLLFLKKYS
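Times: 10 min at 25 °C | Test system: Two drug-resistant human cell lines, ABCG2 and ABCB1 | Quantity: 3 million cells/mL final, two lines in 1:1 ratio | Signal: Flow cytometry, 530 nm JC-1 signal | Dosing: Compound at 6.6 µM | Controls: Nicardipine and DMSO wells | Reagent: JC-1 as fluorescent efflux pump substrate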
MEKK2 mut-MEK5: MEK5 binding signal on mutant MEKK2 PB1, primary screen, biochemical, multiplex bead flow cytometry, Alexa488-MEK5. Alexa488-MEK5 binding to MEKK2 mutant. percent response, % at 10 µM. 290,000 tested, 0.35% active; in the data active = percent response above about 24%, passing the limit was not always enough
ABCB1 block: ABCB1 efflux pump inhibitors, primary screen, cell-based, multiplex, flow cytometry, ABCG2 counter-screen | ATP-dependent translocase ABCB1 (Homo sapiens), P08183 | CCRF-Adr cells, JC-1 efflux | inhibition, % at 6.6 µM | 190,000 tested, 0.067% active; in the data active = inhibition above about 40%;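 also: 0% = vehicle and 100% = reference inhibitor; higher value means more JC-1 retained so stronger ABCB1 efflux block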
MEKK2 WT-MEK5: modulators of MEK5 binding to wildtype MEKK2, primary screen, biochemical, multiplex bead flow cytometry, Alexa488-MEK5. Alexa488-MEK5 binding to MEKK2 WT; actives lie on both sides. binding response (% of control), % at 10 µM. 290,000 tested, 1.1% active. AID 1531, 2009. Mitogen-activated protein kinase kinase kinase 2 (Homo sapiens), Q9Y2U5; in the data active = binding response below about 67% or above about 130%
MEKK3 PB1 HTS: modulators of MEKK3-MEK5 PB1 binding, primary screen, biochemical, wildtype MEKK3, multiplex bead flow cytometry, Alexa488-MEK5 | bead-based flow cytometry, Alexa488-MEK5 binding to MEKK3; actives lie on both sides; 0 = blocked by unlabeled MEK5, 100 = vehicle | binding response (% of control), % at 10 µM | 290,000 tested, 1.4% active | AID 1529, 2009;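 active = binding response more than 3 SD above or below the average of its plate-row segment, actives on both sides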;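 also: Alexa488 bead fluorescence after subtracting the streptavidin-only scavenger bead signal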
MEKK2wt confirm: modulators of MEK5 binding to wildtype MEKK2, confirmation, biochemical, single concentration, multiplex bead flow cytometry; 5,900 tested, 2.4% active; shares compounds with MEKK3 PB1 HTS; Alexa488-MEK5 binding to MEKK2 WT; actives lie on both sides; AID 1892, 2009; binding response (% of control), % at 10 µM; in the data active = binding response below about 16% or above about 210%; inactive = in between
MEKK2mut-MEK5: mutant MEKK2 PB1-MEK5 binding signal retest – biochemical, single concentration, multiplex bead flow cytometry, confirmation. AID 1893, 2009. percent response, % at 10 µM. shares compounds with MEKK3 PB1 HTS. 5,900 tested, 2% active. Alexa488-MEK5 binding to MEKK2 mutant; in the data active = percent response mostly above about 71%, no sharp cut-off; inactive = mostly below about 38%;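 also: higher means compound restores mutant binding toward wildtype level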
MEKK3 confirm: MEKK3 wild-type PB1 binding to MEK5, inhibitors, confirmation, biochemical, bead multiplex flow cytometry, single concentration, wildtype; 5,900 tested, 1.8% active; shares compounds with MEKK3 PB1 HTS; Alexa488-MEK5 binding to MEKK3; active compounds read low; binding response (% of control), % at 10 µM;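 active = binding response below 72% of control, or above a set upper limit, though filed actives all read lower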;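 also: 100% = DMSO only wells and 0% = binding blocked by excess unlabeled MEK5; lower values mean stronger disruption of MEK5 binding to MEKK3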
Starred values were filed as active, the others as inactive; . = no result shown; ! = not active in a repeat; [ ] = remark or other dose. A selection: hits, their analogues and other compounds. The true share with any hit is near 2.5%.

SMILES	Efflux pump inh	ABCG2 block	MEKK2 mut-MEK5	ABCB1 block	MEKK2 WT-MEK5	MEKK3 PB1 HTS	MEKK2wt confirm	MEKK2mut-MEK5	MEKK3 confirm
O=C(c1cc(-c2ccccn2)nc2ccc(Cl)cc12)N1CCN(CCc2ccccc2)CC1	0	4	-23	1	-4.0*[inhibitor]	-1.0*[inhibitor]	97	-2	97
COc1cc(S(=O)(=O)n2cnc3ccccc32)ccc1Br	0	.	1	.	104	101	.	.	.
O=C(O)CCC(=O)NNC(=O)CCC1CCCCC1	0	6	-2	0	90	89	.	.	.
c1ccc(C(NCCNC(c2ccccc2)c2ccccc2)c2ccccc2)cc1	0	.	27*	.	142*	111	151	26	108
O=C(N/N=C/c1ccc([N+](=O)[O-])o1)c1cn(-c2ccccc2)nc1-c1ccccc1	0	-6	0	-1	104	139*	102	9	108
CSc1ncc(Cl)c(C(=O)Nc2cccc3ccccc23)n1	0	0	0	0	102	128*	101	-2	99
O=C(OCC#Cc1c(COC(=O)c2ccccc2)nnn1Cc1ccccc1)c1ccccc1	0	.	2	.	96	93	.	.	.
COCCNC(=O)c1cccc(OC2CCN(Cc3ccc(OC(F)F)cc3)CC2)c1	0	.	11	.	112	109	.	.	.
COC(CNC(=O)CCc1c(C)nc2c(-c3ccc(F)cc3)c(C)nn2c1C)OC	0	0	1	0	99	101	.	.	.
Cc1cccc(C)c1OCCOCCN1CCN(C)CC1	0	3	6	0	145*	105	121	16	102
O=C1NCCCC1C(=O)N1CCN(C(c2ccccc2)c2ccccc2)CC1 (centres undefined)	0	1	-9	0	98	82*[inhibitor]	103	7	108
Cc1ccc(OCCC(=O)Nc2ccc(F)c(Cl)c2)cc1	0	4	31	0	223*	117	103	14	102
COc1cc(/C=C2\SC(=S)N(NS(=O)(=O)c3ccccc3)C2=O)ccc1O	0	.	19	.	104	109	.	.	.
COc1cccc2cc(C(=O)N3CC(C)OC(C)C3)c(=O)oc12 (centres undefined)	0	.	-3	.	99	99	.	.	.
Cc1ccc(Cl)cc1NC(C#N)c1ccccc1 (centres undefined)	0	.	24	.	115	129*	104	-1	102
CC(=O)Nc1sc(NC(=O)c2ccc(C)cc2)nc1-c1cccs1	0	5	2	0	101	104	.	.	.
c1ccc(-c2csc(-n3cccn3)n2)cc1	0	4	-1	1	101	112	.	.	.
CCOc1ccc(S(=O)(=O)N2CCC(C(=O)OC(C)C(=O)NC3CCCCC3C)CC2)cc1 (centres undefined)	0	.	.	.	.	.	.	.	.
CCCCNC(=S)Nc1ccccc1F	0	2	25*	0	108	111	108	0	101
CCOC(=O)N1CCN(C(=O)CSCC(=O)Nc2nc(-c3ccc(-c4ccccc4)cc3)cs2)CC1	1	1	0	1	94	101	.	.	.
Cc1cc(N/N=C/c2ccccc2O)c2ccccc2n1	1	.	14	.	186*	108	135	14	102

High-throughput results: PubChem, NMMLSC
